In ChEMBL document CHEMBL1135742, “Modification of the structure of a metallopeptide: synthesis and biological evaluation of (111)In-labeled DOTA-conjugated rhenium-cyclized alpha-MSH analogues” (J Med Chem, 2002):

Species: Mus musculus
Assay: Uptake Ratio of Tumor/liver (each in % ID/g) in B16/F1 Murine Melanoma-Bearing C57 Mice at 2 h
Assay type: functional, organism-based
Conditions: not given
Method in brief: (§1)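 C57 BL/6 female mice (7–8 weeks) carried B16/F1 tumours from 1×10^6 cells given s.c. in the right flank; tumours were ~500 mg at 9–10 days. Each mouse received […] of HPLC-purified, neutralized 111In-DOTA peptide via the tail vein. Mice were killed at 0.5, 2, 4 or 24 h pi. Tissues were weighed and γ-counted, expressed as % ID/g; ratios were tumor/tissue % ID/g.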

| Substance | Uptake ratio |
| --- | --- |
| DOTA-ReCCEHdFRWCKPV-OH | 63 |

Species: Mus musculus
Assay: Uptake Ratio of Tumor/lungs (each in % ID/g) in B16/F1 Murine Melanoma-Bearing C57 Mice at 2 h
Assay type: functional, organism-based
Conditions: not given
Method in brief: (§2)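 Female C57 BL/6 mice, 7–8 weeks old, carried subcutaneous right-flank B16/F1 tumors from 1×10^6 cells and were used 9–10 days later at ~500 mg tumor weight. Each received […] of HPLC-purified, pH-neutralized ¹¹¹In-DOTA peptide by tail vein. Tumor and organs were excised at the stated time, weighed and γ-counted. Each tissue was taken as % ID/g, and tumor/normal-tissue ratios were formed from these values.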

| Substance | Uptake ratio |
| --- | --- |
| DOTA-ReCCEHdFRWCKPV-OH | 52.8 |

Species: Mus musculus
Assay: Radioactivity uptake in the pancreas was expressed as a percentage of the injected radioactive dose per gram of tissue (% ID/g) in B16/F1 Murine Melanoma-Bearing C57 Mice at 4 h
Assay type: functional, organism-based
Conditions: not given
Method in brief: as §1

| Substance | ID/g |
| --- | --- |
| DOTA-ReCCEHdFRWCKPV-OH | 0.074% |

Species: Mus musculus
Assay: Radioactivity uptake in the tumor was expressed as a percentage of the injected radioactive dose per gram of tissue (% ID/g) in B16/F1 Murine Melanoma-Bearing C57 Mice at 0.5 h
Assay type: functional, organism-based
Conditions: not given
Method in brief: as §1

| Substance | ID/g |
| --- | --- |
| DOTA-ReCCEHdFRWCKPV-OH | 10.4% |

Species: Mus musculus
Assay: Radioactivity uptake in the spleen was expressed as a percentage of the injected radioactive dose per gram of tissue (% ID/g) in B16/F1 Murine Melanoma-Bearing C57 Mice at 2 h
Assay type: functional, organism-based
Conditions: not given
Method in brief: as §1

| Substance | ID/g |
| --- | --- |
| DOTA-ReCCEHdFRWCKPV-OH | 0.2% |

Species: Mus musculus
Assay: Radioactivity uptake in the tumor was expressed as a percentage of the injected radioactive dose per gram of tissue (% ID/g) in B16/F1 Murine Melanoma-Bearing C57 Mice at 4 h
Assay type: functional, organism-based
Conditions: not given
Method in brief: as §1

| Substance | ID/g |
| --- | --- |
| DOTA-ReCCEHdFRWCKPV-OH | 9.27% |

Species: Mus musculus
Assay: Radioactivity uptake in the kidneys was expressed as a percentage of the injected radioactive dose per gram of tissue (% ID/g) in B16/F1 Murine Melanoma-Bearing C57 Mice at 24 h
Assay type: functional, organism-based
Conditions: Kidney
Method in brief: as §1

| Substance | ID/g |
| --- | --- |
| DOTA-ReCCEHdFRWCKPV-OH | 7.35% |

Species: Mus musculus
Assay: Radioactivity uptake in the liver was expressed as a percentage of the injected radioactive dose per gram of tissue (% ID/g) in B16/F1 Murine Melanoma-Bearing C57 Mice at 2 h
Assay type: functional, organism-based
Conditions: not given
Method in brief: as §1

| Substance | ID/g |
| --- | --- |
| DOTA-ReCCEHdFRWCKPV-OH | 0.15% |

Species: Mus musculus
Assay: Uptake Ratio of Tumor/lungs (each in % ID/g) in B16/F1 Murine Melanoma-Bearing C57 Mice at 0.5 h
Assay type: functional, organism-based
Conditions: not given
Method in brief: as §2

| Substance | Uptake ratio |
| --- | --- |
| DOTA-ReCCEHdFRWCKPV-OH | 9 |

Species: Mus musculus
Assay: Radioactivity uptake in the lungs was expressed as a percentage of the injected radioactive dose per gram of tissue (% ID/g) in B16/F1 Murine Melanoma-Bearing C57 Mice at 4 h
Assay type: functional, organism-based
Conditions: Lung
Method in brief: as §1

| Substance | ID/g |
| --- | --- |
| DOTA-ReCCEHdFRWCKPV-OH | 0.1% |

Species: Mus musculus
Assay: Radioactivity uptake in the spleen was expressed as a percentage of the injected radioactive dose per gram of tissue (% ID/g) in B16/F1 Murine Melanoma-Bearing C57 Mice at 24 h
Assay type: functional, organism-based
Conditions: not given
Method in brief: as §1

| Substance | ID/g |
| --- | --- |
| DOTA-ReCCEHdFRWCKPV-OH | 0.22% |

Species: Mus musculus
Assay: Radioactivity uptake in the blood was expressed as a percentage of the injected radioactive dose per gram of tissue (% ID/g) in B16/F1 Murine Melanoma-Bearing C57 Mice at 24 h
Assay type: functional, organism-based
Conditions: not given
Method in brief: as §1

| Substance | ID/g |
| --- | --- |
| DOTA-ReCCEHdFRWCKPV-OH | 0.1% |

Species: Mus musculus
Assay: Radioactivity uptake in the tumor was expressed as a percentage of the injected radioactive dose per gram of tissue (% ID/g) in B16/F1 Murine Melanoma-Bearing C57 Mice at 24 h
Assay type: functional, organism-based
Conditions: not given
Method in brief: as §1

| Substance | ID/g |
| --- | --- |
| DOTA-ReCCEHdFRWCKPV-OH | 3.14% |

Species: Mus musculus
Assay: Radioactivity uptake in the muscle was expressed as a percentage of the injected radioactive dose per gram of tissue (% ID/g) in B16/F1 Murine Melanoma-Bearing C57 Mice at 0.5 h
Assay type: functional, organism-based
Conditions: not given
Method in brief: as §1

| Substance | ID/g |
| --- | --- |
| DOTA-ReCCEHdFRWCKPV-OH | 0.39% |

Species: Mus musculus
Assay: Uptake Ratio of Tumor/muscle (each in % ID/g) in B16/F1 Murine Melanoma-Bearing C57 Mice at 2 h
Assay type: functional, organism-based
Conditions: Muscle tissue
Method in brief: as §2

| Substance | Uptake ratio |
| --- | --- |
| DOTA-ReCCEHdFRWCKPV-OH | 174 |

Species: Mus musculus
Assay: Radioactivity uptake in the tumor was expressed as a percentage of the injected radioactive dose per gram of tissue (% ID/g) in B16/F1 Murine Melanoma-Bearing C57 Mice at 2 h
Assay type: functional, organism-based
Conditions: not given
Method in brief: as §1

| Substance | ID/g |
| --- | --- |
| DOTA-ReCCEHdFRWCKPV-OH | 9.19% |

Species: Mus musculus
Assay: Radioactivity uptake in the spleen was expressed as a percentage of the injected radioactive dose per gram of tissue (% ID/g) in B16/F1 Murine Melanoma-Bearing C57 Mice at 4 h
Assay type: functional, organism-based
Conditions: not given
Method in brief: as §1

| Substance | ID/g |
| --- | --- |
| DOTA-ReCCEHdFRWCKPV-OH | 0.15% |

Species: Mus musculus
Assay: Radioactivity uptake in the heart was expressed as a percentage of the injected radioactive dose per gram of tissue (% ID/g) in B16/F1 Murine Melanoma-Bearing C57 Mice at 2 h
Assay type: functional, organism-based
Conditions: not given
Method in brief: as §1

| Substance | ID/g |
| --- | --- |
| DOTA-ReCCEHdFRWCKPV-OH | 0.058% |

Species: Mus musculus
Assay: Radioactivity uptake in the pancreas was expressed as a percentage of the injected radioactive dose per gram of tissue (% ID/g) in B16/F1 Murine Melanoma-Bearing C57 Mice at 24 h
Assay type: functional, organism-based
Conditions: not given
Method in brief: as §1

| Substance | ID/g |
| --- | --- |
| DOTA-ReCCEHdFRWCKPV-OH | 0.064% |

Species: Mus musculus
Assay: Radioactivity uptake in the kidneys was expressed as a percentage of the injected radioactive dose per gram of tissue (% ID/g) in B16/F1 Murine Melanoma-Bearing C57 Mice at 2 h
Assay type: functional, organism-based
Conditions: Kidney
Method in brief: as §1

| Substance | ID/g |
| --- | --- |
| DOTA-ReCCEHdFRWCKPV-OH | 8.8% |

Species: Mus musculus
Assay: Radioactivity uptake in the blood was expressed as a percentage of the injected radioactive dose per gram of tissue (% ID/g) in B16/F1 Murine Melanoma-Bearing C57 Mice at 4 h
Assay type: functional, organism-based
Conditions: not given
Method in brief: as §1

| Substance | ID/g |
| --- | --- |
| DOTA-ReCCEHdFRWCKPV-OH | 0.056% |

Species: Mus musculus
Assay: Radioactivity uptake in the kidneys was expressed as a percentage of the injected radioactive dose per gram of tissue (% ID/g) in B16/F1 Murine Melanoma-Bearing C57 Mice at 4 h
Assay type: functional, organism-based
Conditions: Kidney
Method in brief: as §1

| Substance | ID/g |
| --- | --- |
| DOTA-ReCCEHdFRWCKPV-OH | 8.7% |
